KCNK9 inh: blocks the human KCNK9 two-pore domain potassium channel. B-score at 10 µM. AID 488922. HEK293 KCNK9, FluxOR thallium flux fluorescence; active compounds read low. Q9NPC2. hit rate 1.2% among 310,000;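 active = ratio B-score over 3 SD below the library mean, with starting fluorescence within 5 SD of its mean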;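 also: negative B-score means less thallium flux so channel inhibition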
Target sequence (Q9NPC2 whole entry, looked up, the tested form may be a part): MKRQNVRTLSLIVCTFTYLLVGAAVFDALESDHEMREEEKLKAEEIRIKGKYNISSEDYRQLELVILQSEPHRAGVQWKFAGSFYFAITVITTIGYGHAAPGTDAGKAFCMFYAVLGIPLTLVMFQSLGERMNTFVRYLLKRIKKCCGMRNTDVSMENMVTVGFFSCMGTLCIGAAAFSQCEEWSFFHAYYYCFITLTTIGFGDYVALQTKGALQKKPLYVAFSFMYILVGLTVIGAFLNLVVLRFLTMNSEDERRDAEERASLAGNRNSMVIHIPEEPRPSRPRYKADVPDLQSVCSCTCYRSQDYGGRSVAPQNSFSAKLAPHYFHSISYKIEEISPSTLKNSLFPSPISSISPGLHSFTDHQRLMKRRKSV
KCC2 mod: modulates chloride dependent transport by human KCC2. KCC2 cells, thallium flux FluoZin-2 fluorescence. hit rate 2.2% among 190,000. B-score of Tl+ flux slope (higher = more flux/activation; lower = inhibition) at 10 µM. Q9H2X9;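 active = thallium flux slope and its plate-corrected score both differing from the plate sample mean at a set confidence after two filtering rounds, in either direction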;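 also: slope of fluorescence scaled to starting intensity during 10 to 20 s after thallium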
KCNQ1 block: blocks the human KCNQ1 potassium channel; CHO-K1 KCNQ1, FluxOR thallium flux fluorescence; active compounds read high; hit rate 1.3% among 310,000; P51787; B-score at 10 µM;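 active = compounds whose thallium flux B-score, printed positive for inhibition, exceeds three library SD while starting fluorescence stays within three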;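 also: channel opened by potassium depolarization with thallium stimulus after 20 min compound exposure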
KCNK3 block: human KCNK3 channel inhibition, primary screen; CHO-KCNK3 thallium flux, FluxOR fluorescence; active compounds read low; B-score at 10 µM; hit rate 0.84% among 340,000;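 active = B-score under library mean minus 4 SD, starting fluorescence ratio at most library mean plus 5 SD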;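 also: more negative B-score means stronger inhibition of thallium flux through KCNK3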
hERG protect: compounds protecting human hERG from proarrhythmic drug block; AID 1511; activation (rescue from dofetilide block), less the hit threshold, % at 10 µM; CHO-hERG, FluxOR thallium flux, dofetilide IC70 present; Q12809; hit rate 0.51% among 310,000;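 active = activation above the mean of controls blocked by dofetilide plus 5 SD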;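 also: thallium influx through hERG after potassium depolarization seen as dye fluorescence rise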
KCNQ1 pot: potentiates or activates the human KCNQ1 potassium channel | AID 2648 | hit rate 0.35% among 310,000 | B-score at 10 µM | P51787 | CHO-K1 KCNQ1, thallium flux FluxOR fluorescence; active compounds read high;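 active = fluorescence ratio B-score, a plate-corrected score, at least three library SD, with initial intensity B-score within 5 SD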
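Schedule – 37 °C overnight plating, 90-min dark dye load, 20-min compound pretreatment · System – stable KCNQ1 CHO-K1 line · Probe or stimulus – thallium- and potassium-containing depolarizing buffer · Measured by – kinetic FluxOR fluorescence, 10 s baseline plus 110 s post-stimulus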
KCNK9 inh conf: human KCNK9 inhibitor confirmation | shares compounds with KCNK9 inh | HEK293 KCNK9 cells, FluxOR thallium flux fluorescence | inhibition, % at 10 µM | hit rate 43% among 4,900;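 active = thallium signal inhibited by more than 5 SD of the compound-free buffer control wells, on both duplicate plates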;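 also: 0% = assay buffer control wells without compound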
Kir21 sel: mouse Kir2.1 off-target activity of KCNK9 modulators | shares compounds with KCNK9 inh | Kir2.1 cells, FluxOR thallium flux fluorescence | inhibition, % at 10 µM | hit rate 4% among 4,900;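 active = thallium signal drop more than 5 SD beyond the mean of the no-compound control wells, seen in both duplicate plates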;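 also: signal is fluorescence rise after thallium addition divided by baseline fluorescence; plate controls were assay buffer only for no effect and full block by chlorpromazine control for full effect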
HEK293 Tl ctr: second counter-screen for KCNK9 modulators: effect in non-induced cells; shares compounds with KCNK9 inh; non-induced KCNK9-HEK293, FluxOR thallium flux; inhibition, % at 10 µM; hit rate 40% among 4,900; AID 492997;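 active = thallium signal drop beyond 5 SD of the untreated control mean, on both duplicate plates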;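 also: plate controls were buffer only IC0 wells for no effect and SID17386958 at its maximal inhibitory level for full effect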
* hit, by the source's call; i = inactive; / = no result given. In the library only some 4.1% were active in any assay of this set; here they are far more common.

SMILES	KCNK9 inh	KCC2 mod	KCNQ1 block	KCNK3 block	hERG protect	KCNQ1 pot	KCNK9 inh conf	Kir21 sel	HEK293 Tl ctr
CC(Oc1cccc(Cl)c1)C(=O)Nc1ccccc1C(=O)N1CCCCC1 (stereo not drawn)	i	/	i	i	-12.8	i	/	/	/
CCOc1c(Br)cc(CNc2ccc3c(c2)OCCO3)cc1OC	i	-0.291	i	i	-7.3	i	/	/	/
COc1ccc(C(=O)N2CCN(c3ccccc3Cl)CC2)cc1S(=O)(=O)NC1CC1	/	/	/	i	/	/	/	/	/
CN(C(=O)c1cccc(NC(=O)Cc2ccc(NC(=O)C3CCN(C(=O)C4CCC4)CC3)cc2)c1)C1CCC1	/	/	/	i	/	/	/	/	/
CCOC(=O)c1ccc(N2C(=O)c3n[nH]c(-c4ccco4)c3C2c2cccc([N+](=O)[O-])c2)cc1 (stereo not drawn)	-9.44*	-0.409	i	i	-8.3	i	64.0%*	i	30.5%*
CNc1nc(SCc2ccccc2Cl)nc2c1CCCC2	-10.8*	-0.674	i	i	-8.0	i	27.5%*	i	37.5%*
CCCOc1cccc(C(=O)NC(=S)Nc2cccc(C(F)(F)F)c2)c1	i	10.5*	i	i	-2.8	i	i	i	i
Cc1ccc2c(CN3CCCCC3)cc(=O)oc2c1C	i	/	i	i	-4.2	i	i	i	i
CC1(NC(=O)CCc2nc3ccccc3c(=O)[nH]2)CCS(=O)(=O)C1 (stereo not drawn)	i	/	i	i	-6.7	i	/	/	/
O=[N+]([O-])c1cccc(NC(=S)Nc2nc(-c3ccc(Cl)cc3Cl)cs2)c1	i	/	i	/	-13.7	i	/	/	/
CN(C)/C=C(/C#N)C(=O)c1cccc(Oc2ccc(C(C)(C)C)cc2)c1	i	-1.08	i	i	-11.3	i	i	i	42.0%*
O=C(O)c1ccccc1N/N=C/c1cc(Br)cc(Br)c1O	i	2.26	6*	i	-13.0	i	i	i	i
O=C(COC(=O)C1CC1)Nc1ccc(Cl)cn1	/	/	/	i	/	/	/	/	/
COc1ccc(C2=NCC(CSc3nnc(-c4ccc5c(c4)OCO5)o3)S2)cc1 (stereo not drawn)	i	0.153	i	i	-13.2	i	i	i	i
CCN(CC(=O)Nc1ccccc1OC)C(=O)c1cc(S(=O)(=O)N2CCCCCC2)ccc1OC	i	/	i	i	-18.6	i	/	/	/
COc1cccc2sc(=NC(=O)CS(=O)(=O)c3ccc(Cl)cc3)n(C)c12	i	/	i	i	-22.9	i	/	/	/
CCN(CC)CCOc1ccc(/C(=C(\Cl)c2ccccc2)c2ccccc2)cc1	i	/	11*	i	-33.7	i	i	i	i
Cc1cc(C)cc(C(=O)N(CCc2ccccc2)C2CC3CCC(C2)N3C)c1 (stereo not drawn)	i	/	i	i	-3.6	i	i	i	i
O=C(COc1ccc2c(c1)CCC2)N1CCN(c2cccc(C(F)(F)F)c2)CC1	i	-0.871	i	i	-3.5	i	i	i	i
COc1ccc(-c2csc(N(Cc3ccco3)C(=O)c3cccs3)n2)cc1	-9.37*	/	i	i	-20.6	i	50.0%*	i	39.5%*
O=C(Oc1ccc(Cl)c2ccccc12)N1CCCCC1	i	-0.00621	i	i	-10.7	i	/	/	/
Cc1nc(SCc2nc3ccc(F)cc3[nH]2)c2oc3ccccc3c2n1	/	/	/	i	/	/	/	/	/
NS(=O)(=O)c1ccc(CCNC(=S)NC(=O)c2ccccc2Br)cc1	/	/	/	i	/	/	/	/	/
O=C(c1cccc(Br)c1)N1CCN(S(=O)(=O)N2CCCCC2)CC1	i	/	i	i	-8.2	i	/	/	/
O=C(Cc1c(F)cccc1Cl)NNC(=O)c1cccs1	/	/	/	i	/	/	/	/	/
SMILES	KCNK9 inh	KCC2 mod	KCNQ1 block	KCNK3 block	hERG protect	KCNQ1 pot	KCNK9 inh conf	Kir21 sel	HEK293 Tl ctr
Cc1ccc(Cl)c(OCCN2CCc3ccccc3C2)c1	i	/	i	i	-1.7	i	i	i	i
CCCc1cc(=O)n2[nH]c(-c3cc(OC)c(OC)c(OC)c3)nc2n1	i	0.186	i	i	-9.3	i	/	/	/
COc1ccc(CC(C)N2CCN(c3cccc(C(F)(F)F)c3)CC2)cc1OC (stereo not drawn)	i	0.0559	i	i	-5.2	i	i	i	i
CCC(Sc1nc(N)c(NC(=O)c2ccc(Br)o2)c(=O)[nH]1)C(=O)O (stereo not drawn)	i	/	i	i	-8.4	i	/	/	/
Cc1ccc2c(c1)N(C(=O)c1ccco1)C(C)(C)c1ssc(=S)c1-2	-8.26*	1.65	i	i	-0.9	i	38.0%*	i	29.5%*
CN(Cc1ccc(C(F)(F)F)cc1)C(=O)c1ccc2ccccc2n1	i	/	i	i	-9.0	i	/	/	/
O=C(O)c1ccccc1C(=O)N1N=C(c2ccccc2)CC1c1ccccc1O (stereo not drawn)	-8.34*	/	i	i	-9.8	i	42.0%*	i	i
CCOC(=O)c1ccc(N2C(=O)c3n[nH]c(C)c3C2c2ccco2)cc1 (stereo not drawn)	i	/	i	i	-9.5	i	/	/	/
COc1cc(C(CCN2CCCC2)c2c(OC)cc(OC)c3ccc(=O)oc23)cc(OC)c1OC (stereo not drawn)	i	0.353	i	i	-5.0	i	/	/	/
Cc1sc2nc[nH]c(=O)c2c1-c1ccc(F)cc1	i	/	i	i	-3.5	i	/	/	/
COc1ccc(-c2csc(NC(=O)c3nc(-c4ccccc4)oc3C)n2)cc1	i	1.02	i	i	-1.8	i	/	/	/
Cc1cccc(N2CCN(C(=O)COc3cccc4c3OC(C)(C)C4)CC2)c1C	-8.7*	-1.42	i	i	-8.7	i	25.0%*	i	i
c1ccc(CCc2cccnc2)cc1	/	/	/	i	/	/	/	/	/
Cc1ccc(NC(=S)NNC(=O)c2cccc([N+](=O)[O-])c2)cc1Cl	i	-1.8	8*	i	-14.4	i	i	i	i
CCOc1ccc(N(C)c2ccc(/C=C3/SC(=S)NC3=O)cc2)cc1	i	/	i	i	-3.8	i	/	/	/
